# Data published in ChEMBL document CHEMBL1147233, “Chemistry and structure-activity relationship of HIV-1 integrase inhibitor integracide B and related natural products” (J Nat Prod, 2003).
# Assays:
# [1] = Inhibition of DNAse
# [2] = biological target: T1, Human immunodeficiency virus type 1 integrase (Human immunodeficiency virus 1, UniProt Q7ZJM1); experiment: Inhibition of recombinant HIV1 integrase using unprocessed donor DNA by coupled assay
# Procedure, shortened: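 Unprocessed donor DNA and inhibitor incubated with recombinant integrase together for 30 min, then target DNA added; strand-transfer product measured. Final DMSO 10%. IC50 from serial 2-fold dilutions in duplicate or triplicate; values without error limits are the average of these.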
# [3] = tested on: Human immunodeficiency virus 1; experiment: Antiviral activity against HIV1 infected in human H9 cells; type: functional; conditions: Human immunodeficiency virus 1, H9; read-out: CIC95
# Procedure, shortened: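 Multiple-cycle viral spread assay in HIV-1-infected H9 T-lymphoid cells; value is CIC95, the concentration giving >95% protection from viral infection.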
# [4] = biological target: Type II restriction enzyme EcoRI (Escherichia coli, UniProt P00642); experiment: Inhibition of Escherichia coli ECOR1
# [5] = biological target: T1, Human immunodeficiency virus type 1 integrase; experiment: Inhibition of recombinant HIV1 integrase using preprocessed donor DNA treated after washing excess enzyme by strand transfer assay
# Procedure, shortened: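 Integrase preincubated with preprocessed donor DNA, unbound enzyme washed off, then target DNA and inhibitor added together. Strand transfer product measured. Final DMSO 10%. IC50 from serial 2-fold dilutions run in duplicate or triplicate; values without error limits are the average of these.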
# [6] = biological target: T1, Human immunodeficiency virus type 1 integrase; experiment: Inhibition of HIV1 integrase assessed as inhibition of 3'-end processing reaction
# Procedure, shortened: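 Specific 3′-end processing of LTR donor-sequence oligonucleotide substrates, run with […]. IC₅₀ values without error limits are the average of duplicate or triplicate data sets.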
# [7] = biological target: T1, Human immunodeficiency virus type 1 integrase; experiment: Inhibition of recombinant HIV1 integrase using preprocessed donor DNA by assembly assay
# Procedure, shortened: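 Recombinant integrase and inhibitor were incubated with preprocessed donor DNA, unbound integrase was washed off, then target DNA was added. The read-out is the strand-transfer product. Final DMSO was 10%. IC₅₀ came from 2-fold dilution series run in duplicate or triplicate.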
# [8] = biological target: T1, Human immunodeficiency virus type 1 integrase; experiment: Inhibition of HIV1 integrase-mediated preintegration complex formation by Southern blotting
# Procedure, shortened: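 Preintegration complexes were isolated from HIV-1-infected cells, partially purified and used in an integration reaction. Products were analysed by Southern blotting and quantified by phosphorimaging. IC₅₀ values without error limits are the average of duplicate or triplicate data sets.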
# T1 sequence (Q7ZJM1 whole entry): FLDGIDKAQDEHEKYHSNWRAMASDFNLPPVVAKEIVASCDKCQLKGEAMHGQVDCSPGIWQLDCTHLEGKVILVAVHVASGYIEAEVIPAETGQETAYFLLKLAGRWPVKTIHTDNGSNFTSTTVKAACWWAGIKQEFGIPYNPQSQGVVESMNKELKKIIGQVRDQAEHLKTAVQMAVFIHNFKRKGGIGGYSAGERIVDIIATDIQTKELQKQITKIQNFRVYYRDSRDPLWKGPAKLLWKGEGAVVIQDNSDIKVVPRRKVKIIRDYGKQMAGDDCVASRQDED
# Sequence of Type II restriction enzyme EcoRI (P00642 whole entry): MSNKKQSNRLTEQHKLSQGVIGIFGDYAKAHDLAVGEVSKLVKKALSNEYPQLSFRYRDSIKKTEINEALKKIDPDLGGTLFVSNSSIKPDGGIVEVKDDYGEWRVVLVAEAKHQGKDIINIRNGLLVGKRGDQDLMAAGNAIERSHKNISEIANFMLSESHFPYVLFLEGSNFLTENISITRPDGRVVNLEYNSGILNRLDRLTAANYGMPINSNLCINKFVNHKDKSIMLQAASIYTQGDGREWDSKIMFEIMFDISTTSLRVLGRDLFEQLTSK
SMILES,IC50 [1],IC50 [2],IC95 [3],IC50 [4],IC50 [5],IC50 [6],IC50 [7],IC50 [8]
C=C(CC[C@@H](C)[C@H]1CC=C2C3=C([C@@H](O)[C@H](OC(C)=O)[C@@]21C)[C@@]1(C)C[C@@H](OC(=O)CCC(=O)O)[C@H](O)C(C)(C)[C@@H]1CC3)C(C)C,> 50 µM,3 µM,6 µM,> 50 µM,12 µM,–,–,–
C=C(CC[C@@H](C)[C@H]1CC=C2C3=C([C@@H](O)[C@H](OC(C)=O)[C@@]21C)[C@@]1(C)C[C@@H](O)[C@H](OC(=O)CN)C(C)(C)[C@@H]1CC3)C(C)C,> 50 µM,18 µM,–,> 50 µM,> 50 µM,–,–,–
CC(=O)O[C@H]1[C@H](O)C2=C(CC[C@H]3C(C)(C)[C@@H](OS(=O)(=O)O)[C@H](OC(=O)CCCCCCCCCCCCCCCO)C[C@]23C)[C@@H]2CC[C@H]([C@H](C)CCC3(C(C)(C)O)CO3)[C@]21C (stereo partly specified),> 50 µM,5.6 µM,> 50 µM,> 50 µM,5.6 µM,2 µM,12 µM,50 µM
CC(=O)O[C@H]1[C@H](O)C2=C(CC[C@H]3C(C)(C)[C@@H](OS(=O)(=O)O)[C@H](OC(=O)CCCCCCCCCCCCCCCO)C[C@]23C)C2=CC[C@H]([C@H](C)CCC3(C(C)(C)O)CO3)[C@]21C (stereo partly specified),> 50 µM,5 µM,6 µM,> 50 µM,14 µM,10 µM,–,–
C=C(CC[C@@H](C)[C@H]1CC[C@H]2C3=C([C@@H](O)[C@H](OC(C)=O)[C@]12C)[C@@]1(C)C[C@@H](O)[C@H](OS(=O)(=O)O)C(C)(C)[C@@H]1CC3)C(C)C,> 50 µM,5 µM,50 µM,> 50 µM,15 µM,5 µM,10 µM,30 µM
C=C(CC[C@@H](C)[C@H]1CC=C2C3=C([C@@H](O)[C@H](OC(C)=O)[C@@]21C)[C@@]1(C)C[C@@H](O)[C@H](OC(=O)CCC(=O)O)C(C)(C)[C@@H]1CC3)C(C)C,> 50 µM,3 µM,6 µM,> 50 µM,12 µM,5 µM,–,–
C[C@H](CCC(O)C(C)(C)O)[C@H]1CC[C@@]2(C)C3=C(CC[C@]12C)[C@@]1(C)C[C@@H](OC(=O)CC(C)(O)CC(=O)O)C(=O)C(C)(C)[C@@H]1CC3 (stereo partly specified) [CLAVARIC ACID],> 50 µM,47 µM,–,> 50 µM,85 µM,–,–,–
C[C@H](CCC(O)C(C)(C)O)[C@H]1CC[C@@]2(C)C3=C(CC[C@]12C)[C@@]1(C)C[C@@H](O)C(=O)C(C)(C)[C@@H]1CC3 (stereo partly specified) [CLAVARINONE],> 50 µM,68 µM,–,> 50 µM,> 100 µM,–,–,–
C=C(CC[C@@H](C)[C@H]1CC=C2C3=C([C@@H](O)[C@H](OC(C)=O)[C@@]21C)[C@@]1(C)C[C@@H](O)[C@H](OS(=O)(=O)O)C(C)(C)[C@@H]1CC3)C(C)C [INTEGRACIDE A],> 50 µM,4 µM,25 µM,> 50 µM,9 µM,5 µM,–,50 µM
C=C(CC[C@@H](C)[C@H]1CC=C2C3=C([C@@H](O)[C@H](OC(C)=O)[C@@]21C)[C@@]1(C)C[C@@H](O)[C@H](O)C(C)(C)[C@@H]1CC3)C(C)C [INTEGRACIDE B],> 50 µM,82 µM,–,> 50 µM,> 100 µM,–,–,–
